Reference: paper PMC2922024 (Neuroscience letters, 2010)
Positions of bridges follow the written chain, without caps; N, C: chain ends. Residues, ends and D or L forms follow the SMILES beside them.

Columns and labels:
[1] = Free GsMTx4 in media with or without serum; format: in vitro ADME
PC12 cells = experiment: Neurite outgrowth from PC12 cells; format: cell-based, rat; conditions: NGF 50 ng/ml alone, 48 h
How it was run: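 Rat PC12 cells were grown in high-glucose DMEM with 10% FBS, penicillin/streptomycin and 10 mM Hepes at 37 °C in 5% CO2. They were seeded at 4 × 10^4 per well, adhered overnight, then left untreated or given NGF (50 ng/ml final) for 48 h. Phase-contrast images were scored blinded: three random fields per well, at least 4 wells, fields of more than 10 cells, at least 250 cells per experiment. The percentage was calculated per image, and the longest neurite per bearing cell was averaged. Groups were compared by one-way ANOVA with Tukey–Kramer.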

CC(C)C[C@@H]1NC(=O)[C@@H](NC(=O)CN)CSSC[C@@H]2NC(=O)[C@@H]3CSSC[C@@H](C(=O)N[C@@H](CC(N)=O)C(=O)N[C@@H](Cc4ccccc4)C(=O)N[C@@H](CO)C(=O)N[C@@H](Cc4ccccc4)C(N)=O)NC(=O)[C@H](CC(C)C)NC(=O)[C@H](CCCCN)NC(=O)[C@H](Cc4ccccc4)NC(=O)[C@H](CC(C)C)NC(=O)[C@H](CCCCN)NC(=O)[C@H](CO)NC(=O)[C@H](CSSC[C@H](NC(=O)[C@H](CCCCN)NC(=O)[C@H](Cc4c[nH]c5ccccc45)NC(=O)[C@H](Cc4c[nH]c5ccccc45)NC(=O)[C@H](Cc4ccccc4)NC(=O)[C@H](CCC(=O)O)NC1=O)C(=O)N[C@@H](CC(N)=O)C(=O)N1CCC[C@H]1C(=O)N[C@@H](CC(N)=O)C(=O)N[C@@H](CC(=O)O)C(=O)N[C@@H](CC(=O)O)C(=O)N[C@@H](CCCCN)C(=O)N3)NC(=O)[C@H](CCCCN)NC(=O)[C@H](CC(C)C)NC(=O)[C@H](CCCCN)NC(=O)[C@@H]1CCCN1C(=O)[C@H](CCCNC(=N)N)NC2=O [GsMTx4] (H-GCLEFWWKCNPNDDKCCRPKLKCSKLFKLCNFSF-NH2; disulfide 2-17, 9-23, 16-30)
free concentration ([1]; culture media with 10% serum, mean (total) concentration 100 μM GsMTx4): ~ 5 μM
free drug concentration in media as share of the total ([1]; media with 10% serum): about 5%

B1: nerve growth factor (protein, UniProt P01139 122-241, looked up)
Beta-nerve growth factor: SSTHPVFHMGEFSVCDSVSVWVGDKTTATDIKGKEVTVLAEVNINNSVFRQYFFETKCRASNPVESGCRGIDSKHWNSYCTTTHTFVKALTTDEKQAAWRFIRIDTACVCVLSRKATRRG
modifications: Beta-nerve growth factor
length of the longest neurite per NBC (PC12 cells; untreated approximately 10 μm): ~ 20 μm
percentage of neurite bearing cells (PC12 cells; untreated ~1%): ~ 20%
